According to ChEMBL document CHEMBL4689842, “EUbOPEN Chemogenomics Library wave 1” (2021):

System: HEK-293T
Assay: Multiplex assay against HEK293T;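 on Population Tubulin-Different-Phenotype (%): share of the cells with healthy nuclei that show this phenotype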
Assay type: toxicity, cell-based
Conditions: human
How it was run: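 Cells stained live at seeding with Hoechst33342, BioTracker Green Microtubule Cytoskeleton Dye, MitoTracker Red and Annexin V Alexa Fluor 680 were imaged on a CQ1 microscope at 37°C and 5% CO2 after compound addition. Their classification by CellPathfinder machine-learning gating ran from Hoechst high-intensity objects versus normal cells, to healthy, pyknosed or fragmented nuclei among normal cells, to mitotic or apoptotic among pyknosed cells. Tubulin, mitochondrial-mass and membrane-permeability phenotypes are per cents of healthy-nucleus cells.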

[1] = 12 h, 1 µM, compound concentration 1 uM, replicate 1
[2] = 12 h, 1 µM, compound concentration 1 uM, replicate 2
[3] = 12 h, 10 µM, compound concentration 10 uM, replicate 1
[4] = 12 h, 10 µM, compound concentration 10 uM, replicate 2
[5] = 24 h, 1 µM, compound concentration 1 uM, replicate 1
[6] = 24 h, 1 µM, compound concentration 1 uM, replicate 2
[7] = 24 h, 10 µM, compound concentration 10 uM, replicate 1
[8] = 24 h, 10 µM, compound concentration 10 uM, replicate 2
[9] = 48 h, 1 µM, compound concentration 1 uM, replicate 1
[10] = 48 h, 1 µM, compound concentration 1 uM, replicate 2
[11] = 48 h, 10 µM, compound concentration 10 uM, replicate 1
[12] = 48 h, 10 µM, compound concentration 10 uM, replicate 2

For `CN1CCC(=C2c3ccccc3CC(=O)c3sccc32)CC1.O=C(O)/C=C/C(=O)O` [KETOTIFEN FUMARATE], the “Population Apoptotic (%)” value [1] was 46%, the “Population Fragmented Nuclei (%)” value [1] was 10% and the “Population Healthy Nuclei (%)” value [1] was 37%. For the same compound, the “Population Hoechst High Intensity Objects (%)” value [1] was 13%, the “Population Membrane Permeable-Phenotype (%)” value [1] was 5% and the “Population Mitochondria Different-Phenotype (%)” value [1] was 73%. The “Population Mitotic Cells (%)” value [1] was 53%, the “Population Normal (%)” value [1] was 86% and the “Population Pyknosed Nuclei (%)” value [1] was 51%. The “Population Tubulin-Different-Phenotype (%)” value [1] was 40%, the “Total Cell Count” value [1] was 288 and the “Population Apoptotic (%)” value [2] was 13%. The “Population Fragmented Nuclei (%)” value [2] was 4%, the “Population Healthy Nuclei (%)” value [2] was 40% and the “Population Hoechst High Intensity Objects (%)” value [2] was 4%. The “Population Membrane Permeable-Phenotype (%)” value [2] was 12%, the “Population Mitochondria Different-Phenotype (%)” value [2] was 17% and the “Population Mitotic Cells (%)” value [2] was 86%. For the same compound, the “Population Normal (%)” value [2] was 95%, the “Population Pyknosed Nuclei (%)” value [2] was 54% and the “Population Tubulin-Different-Phenotype (%)” value [2] was 28%. For the same compound, the “Total Cell Count” value [2] was 211, the “Population Apoptotic (%)” value [3] was 71% and the “Population Fragmented Nuclei (%)” value [3] was 11%. The “Population Healthy Nuclei (%)” value [3] was 28%, the “Population Hoechst High Intensity Objects (%)” value [3] was 10% and the “Population Membrane Permeable-Phenotype (%)” value [3] was 4%. The “Population Mitochondria Different-Phenotype (%)” value [3] was 98%, the “Population Mitotic Cells (%)” value [3] was 28% and the “Population Normal (%)” value [3] was 89%. The “Population Pyknosed Nuclei (%)” value [3] was 60%, the “Population Tubulin-Different-Phenotype (%)” value [3] was 97% and the “Total Cell Count” value [3] was 298. The “Population Apoptotic (%)” value [4] was 54%, the “Population Fragmented Nuclei (%)” value [4] was 7% and the “Population Healthy Nuclei (%)” value [4] was 22%. The “Population Hoechst High Intensity Objects (%)” value [4] was 5%, the “Population Membrane Permeable-Phenotype (%)” value [4] was 0% and the “Population Mitochondria Different-Phenotype (%)” value [4] was 100%. For the same compound, the “Population Mitotic Cells (%)” value [4] was 45%, the “Population Normal (%)” value [4] was 94% and the “Population Pyknosed Nuclei (%)” value [4] was 69%. The “Population Tubulin-Different-Phenotype (%)” value [4] was 100%, the “Total Cell Count” value [4] was 177 and the “Population Apoptotic (%)” value [5] was 50%. For the same compound, the “Population Fragmented Nuclei (%)” value [5] was 12%, the “Population Healthy Nuclei (%)” value [5] was 42% and the “Population Hoechst High Intensity Objects (%)” value [5] was 8%. The “Population Membrane Permeable-Phenotype (%)” value [5] was 7%, the “Population Mitochondria Different-Phenotype (%)” value [5] was 67% and the “Population Mitotic Cells (%)” value [5] was 49%. The “Population Normal (%)” value [5] was 91%, the “Population Pyknosed Nuclei (%)” value [5] was 44% and the “Population Tubulin-Different-Phenotype (%)” value [5] was 49%. The “Total Cell Count” value [5] was 307, the “Population Apoptotic (%)” value [6] was 13% and the “Population Fragmented Nuclei (%)” value [6] was 3%. The “Population Healthy Nuclei (%)” value [6] was 55%, the “Population Hoechst High Intensity Objects (%)” value [6] was 2% and the “Population Membrane Permeable-Phenotype (%)” value [6] was 14%. The “Population Mitochondria Different-Phenotype (%)” value [6] was 20%, the “Population Mitotic Cells (%)” value [6] was 86% and the “Population Normal (%)” value [6] was 97%. For the same compound, the “Population Pyknosed Nuclei (%)” value [6] was 41%, the “Population Tubulin-Different-Phenotype (%)” value [6] was 48% and the “Total Cell Count” value [6] was 251. For the same compound, the “Population Apoptotic (%)” value [7] was 75%, the “Population Fragmented Nuclei (%)” value [7] was 12% and the “Population Healthy Nuclei (%)” value [7] was 32%. The “Population Hoechst High Intensity Objects (%)” value [7] was 11%, the “Population Membrane Permeable-Phenotype (%)” value [7] was 1% and the “Population Mitochondria Different-Phenotype (%)” value [7] was 97%. For the same compound, the “Population Mitotic Cells (%)” value [7] was 24%, the “Population Normal (%)” value [7] was 88% and the “Population Pyknosed Nuclei (%)” value [7] was 55%. For the same compound, the “Total Cell Count” value [7] was 313, the “Population Apoptotic (%)” value [8] was 74% and the “Population Fragmented Nuclei (%)” value [8] was 4%. The “Population Healthy Nuclei (%)” value [8] was 35%, the “Population Hoechst High Intensity Objects (%)” value [8] was 4% and the “Population Membrane Permeable-Phenotype (%)” value [8] was 3%. The “Population Mitochondria Different-Phenotype (%)” value [8] was 95%, the “Population Mitotic Cells (%)” value [8] was 25% and the “Population Normal (%)” value [8] was 95%. For the same compound, the “Population Pyknosed Nuclei (%)” value [8] was 59%, the “Population Tubulin-Different-Phenotype (%)” value [8] was 98% and the “Total Cell Count” value [8] was 180. The “Population Apoptotic (%)” value [9] was 35%, the “Population Fragmented Nuclei (%)” value [9] was 12% and the “Population Healthy Nuclei (%)” value [9] was 40%. For the same compound, the “Population Hoechst High Intensity Objects (%)” value [9] was 15%, the “Population Membrane Permeable-Phenotype (%)” value [9] was 7% and the “Population Mitochondria Different-Phenotype (%)” value [9] was 52%. For the same compound, the “Population Mitotic Cells (%)” value [9] was 64%, the “Population Normal (%)” value [9] was 84% and the “Population Pyknosed Nuclei (%)” value [9] was 46%. For the same compound, the “Population Tubulin-Different-Phenotype (%)” value [9] was 52%, the “Total Cell Count” value [9] was 369 and the “Population Apoptotic (%)” value [10] was 16%. For the same compound, the “Population Fragmented Nuclei (%)” value [10] was 4%, the “Population Healthy Nuclei (%)” value [10] was 79% and the “Population Hoechst High Intensity Objects (%)” value [10] was 4%. The “Population Membrane Permeable-Phenotype (%)” value [10] was 10%, the “Population Mitochondria Different-Phenotype (%)” value [10] was 11% and the “Population Mitotic Cells (%)” value [10] was 83%. For the same compound, the “Population Normal (%)” value [10] was 95%, the “Population Pyknosed Nuclei (%)” value [10] was 16% and the “Population Tubulin-Different-Phenotype (%)” value [10] was 38%. For the same compound, the “Total Cell Count” value [10] was 468, the “Population Apoptotic (%)” value [11] was 71% and the “Population Fragmented Nuclei (%)” value [11] was 21%. The “Population Healthy Nuclei (%)” value [11] was 40%, the “Population Hoechst High Intensity Objects (%)” value [11] was 13% and the “Population Membrane Permeable-Phenotype (%)” value [11] was 2%. The “Population Mitochondria Different-Phenotype (%)” value [11] was 93%, the “Population Mitotic Cells (%)” value [11] was 28% and the “Population Normal (%)” value [11] was 86%. The “Population Pyknosed Nuclei (%)” value [11] was 38%, the “Population Tubulin-Different-Phenotype (%)” value [11] was 95% and the “Total Cell Count” value [11] was 362. For the same compound, the “Population Apoptotic (%)” value [12] was 72%, the “Population Fragmented Nuclei (%)” value [12] was 2% and the “Population Healthy Nuclei (%)” value [12] was 70%. The “Population Hoechst High Intensity Objects (%)” value [12] was 4%, the “Population Membrane Permeable-Phenotype (%)” value [12] was 5% and the “Population Mitochondria Different-Phenotype (%)” value [12] was 86%. For the same compound, the “Population Mitotic Cells (%)” value [12] was 27%, the “Population Normal (%)” value [12] was 95% and the “Population Pyknosed Nuclei (%)” value [12] was 26%. The “Population Tubulin-Different-Phenotype (%)” value [12] was 93% and the “Total Cell Count” value [12] was 215.
